Tests used:
[1] = biological target: T1, Transient receptor potential cation channel subfamily A member 1 (Homo sapiens, UniProt O75762); test: Agonist activity at human TRPA1 channel in HEK293 cells assessed as increase in intracellular calcium influx by radiometric Ca2+ imaging; type: functional, cell-based
[2] = biological target: T2, Transient receptor potential cation channel subfamily A member 1 (Rattus norvegicus, UniProt Q6RI86); test: Agonist activity at rat TRPA1 channel expressed in HEK293 cells assessed as increase in intracellular calcium influx; type: functional, cell-based
[3] = biological target: T1, Transient receptor potential cation channel subfamily A member 1; test: Antagonist activity at human TRPA1 channel expressed in CHO cells assessed as inhibition of cinnamaldehyde-induced intracellular calcium influx; type: functional, cell-based
[4] = biological target: T1, Transient receptor potential cation channel subfamily A member 1; test: Agonist activity at human TRPA1 channel expressed in HEK293 cells assessed as increase in membrane currents; type: functional, cell-based
[5] = biological target: T2, Transient receptor potential cation channel subfamily A member 1; test: Agonist activity at TRPA1 channel in rat DRG neurons assessed as increase in intracellular calcium influx; type: functional, cell-based
[6] = biological target: T1, Transient receptor potential cation channel subfamily A member 1; test: Activation of TRPA1 channel
Outline: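 Cell lines transfected with TRPA1 and loaded with a calcium-sensitive dye, read on FLIPR. Calcium influx is counted as the change in fluorescence above background. Each material was tested by preincubation or by direct addition. Calcium counts are expressed as a percentage of the control calcium count.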

[7] = biological target: T1, Transient receptor potential cation channel subfamily A member 1; test: Agonist activity at human TRPA1 channel expressed in CHO cells assessed as increase in intracellular calcium levels; type: functional, cell-based
[8] = biological target: T1, Transient receptor potential cation channel subfamily A member 1; test: Antagonist activity at human TRPA1 channel assessed as inhibition of allyl isothiocyanate-induced intracellular calcium influx; type: functional, cell-based
[9] = biological target: T1, Transient receptor potential cation channel subfamily A member 1; test: Antagonist activity at TRPA1 channel at 1 uM; type: functional
[10] = biological target: T1, Transient receptor potential cation channel subfamily A member 1; test: Antagonist activity at TRPA1 channel at 10 uM; type: functional
[11] = biological target: T1, Transient receptor potential cation channel subfamily A member 1; test: Antagonist activity at TRPA1 channel; type: functional
[12] = biological target: T3, Transient receptor potential cation channel subfamily A member 1 (Mus musculus, UniProt Q8BLA8); test: Agonist activity at mouse TRPA1 channel expressed in CHO cells assessed as increase in intracellular calcium influx; type: functional, cell-based
[13] = biological target: T3, Transient receptor potential cation channel subfamily A member 1; test: Antagonist activity at mouse TRPA1 channel expressed in CHO cells assessed as blockade of agonist-induced whole cell conductance by electrophysiology; type: functional, cell-based
[14] = biological target: Transient receptor potential cation channel subfamily V member 1 (Homo sapiens, UniProt Q8NER1); test: Activation of TRPV1 channel
[15] = biological target: T3, Transient receptor potential cation channel subfamily A member 1; test: Agonist activity at mouse TRPA1 channel expressed in HEK293 cells assessed as increase in intracellular calcium influx; type: functional, cell-based
[16] = biological target: T1, Transient receptor potential cation channel subfamily A member 1; test: Agonist activity at human TRPA1 channel expressed in HEK293 cells assessed as increase in intracellular calcium influx; type: functional, cell-based
[17] = biological target: T3, Transient receptor potential cation channel subfamily A member 1; test: Agonist activity at TRPA1 channel in mouse dorsal root ganglion cells assessed as increase in intracellular calcium influx by radiometric Ca2+ imaging; type: functional, tissue-based
[18] = biological target: Transient receptor potential cation channel subfamily V member 1 (Rattus norvegicus, UniProt O35433); test: Activation of rat TRPV1 channel
[19] = biological target: T1, Transient receptor potential cation channel subfamily A member 1; test: Activation of TRPA1 channel expressed in CHO cells assessed as increase in intracellular calcium levels; type: cell-based
[20] = biological target: T1, Transient receptor potential cation channel subfamily A member 1; test: Activation of human TRPA1 channel

T3 sequence (Q8BLA8 whole entry): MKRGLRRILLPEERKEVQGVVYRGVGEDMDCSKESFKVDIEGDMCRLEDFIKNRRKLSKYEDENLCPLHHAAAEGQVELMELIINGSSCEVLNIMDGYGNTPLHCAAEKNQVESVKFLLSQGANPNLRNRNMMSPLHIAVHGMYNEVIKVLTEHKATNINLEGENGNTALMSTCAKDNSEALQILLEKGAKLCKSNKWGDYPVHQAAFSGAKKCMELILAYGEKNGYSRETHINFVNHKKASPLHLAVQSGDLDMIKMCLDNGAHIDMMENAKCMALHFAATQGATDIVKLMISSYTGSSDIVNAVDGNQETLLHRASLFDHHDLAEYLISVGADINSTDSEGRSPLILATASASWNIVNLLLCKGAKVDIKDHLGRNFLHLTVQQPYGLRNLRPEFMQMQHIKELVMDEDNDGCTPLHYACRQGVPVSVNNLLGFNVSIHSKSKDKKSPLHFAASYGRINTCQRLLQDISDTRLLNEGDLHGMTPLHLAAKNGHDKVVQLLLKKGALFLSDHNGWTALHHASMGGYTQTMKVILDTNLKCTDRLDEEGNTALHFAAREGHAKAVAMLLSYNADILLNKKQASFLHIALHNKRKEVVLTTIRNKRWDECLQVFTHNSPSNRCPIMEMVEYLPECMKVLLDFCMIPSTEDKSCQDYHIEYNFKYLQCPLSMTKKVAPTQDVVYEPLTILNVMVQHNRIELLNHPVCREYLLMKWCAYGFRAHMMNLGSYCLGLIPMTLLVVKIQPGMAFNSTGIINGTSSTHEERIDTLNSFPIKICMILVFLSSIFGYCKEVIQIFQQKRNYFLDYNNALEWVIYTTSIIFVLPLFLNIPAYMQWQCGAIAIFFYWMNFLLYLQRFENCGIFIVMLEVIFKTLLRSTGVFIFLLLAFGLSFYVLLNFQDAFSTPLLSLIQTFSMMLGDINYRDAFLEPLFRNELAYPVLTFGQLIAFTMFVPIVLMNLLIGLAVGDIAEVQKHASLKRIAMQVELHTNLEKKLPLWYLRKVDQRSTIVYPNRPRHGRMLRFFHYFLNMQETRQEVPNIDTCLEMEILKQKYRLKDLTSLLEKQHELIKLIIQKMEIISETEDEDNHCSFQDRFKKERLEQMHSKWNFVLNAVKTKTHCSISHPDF
T2 sequence (Q6RI86 whole entry): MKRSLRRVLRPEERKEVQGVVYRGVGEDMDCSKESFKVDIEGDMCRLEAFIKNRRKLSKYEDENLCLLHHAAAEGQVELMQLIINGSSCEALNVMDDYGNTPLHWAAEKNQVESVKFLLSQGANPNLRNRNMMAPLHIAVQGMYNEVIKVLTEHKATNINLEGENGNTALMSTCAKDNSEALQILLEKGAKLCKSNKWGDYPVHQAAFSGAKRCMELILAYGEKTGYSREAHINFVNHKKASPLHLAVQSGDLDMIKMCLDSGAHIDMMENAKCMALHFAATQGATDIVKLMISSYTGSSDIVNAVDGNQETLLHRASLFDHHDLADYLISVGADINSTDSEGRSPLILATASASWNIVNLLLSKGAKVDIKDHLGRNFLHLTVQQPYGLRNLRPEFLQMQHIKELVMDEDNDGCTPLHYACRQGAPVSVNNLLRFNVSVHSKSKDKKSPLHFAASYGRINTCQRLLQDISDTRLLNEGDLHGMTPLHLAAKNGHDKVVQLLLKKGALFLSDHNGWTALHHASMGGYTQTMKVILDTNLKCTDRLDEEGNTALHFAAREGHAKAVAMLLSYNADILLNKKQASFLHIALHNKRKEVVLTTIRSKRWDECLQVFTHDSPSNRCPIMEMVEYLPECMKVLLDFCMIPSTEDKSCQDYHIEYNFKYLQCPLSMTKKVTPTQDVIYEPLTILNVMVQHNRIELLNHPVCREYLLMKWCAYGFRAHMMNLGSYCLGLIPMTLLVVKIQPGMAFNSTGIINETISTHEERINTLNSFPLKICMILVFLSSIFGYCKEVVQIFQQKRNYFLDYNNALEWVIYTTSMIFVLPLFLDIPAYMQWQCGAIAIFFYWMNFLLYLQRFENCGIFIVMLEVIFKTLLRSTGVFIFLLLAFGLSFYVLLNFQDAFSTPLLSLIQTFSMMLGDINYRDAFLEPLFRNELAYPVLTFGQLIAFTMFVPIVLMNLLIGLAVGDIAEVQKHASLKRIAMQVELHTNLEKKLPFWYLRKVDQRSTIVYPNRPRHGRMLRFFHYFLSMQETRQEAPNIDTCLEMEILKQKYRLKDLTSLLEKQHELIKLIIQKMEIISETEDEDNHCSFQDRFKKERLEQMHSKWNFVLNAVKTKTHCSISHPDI
T1 sequence (O75762 whole entry): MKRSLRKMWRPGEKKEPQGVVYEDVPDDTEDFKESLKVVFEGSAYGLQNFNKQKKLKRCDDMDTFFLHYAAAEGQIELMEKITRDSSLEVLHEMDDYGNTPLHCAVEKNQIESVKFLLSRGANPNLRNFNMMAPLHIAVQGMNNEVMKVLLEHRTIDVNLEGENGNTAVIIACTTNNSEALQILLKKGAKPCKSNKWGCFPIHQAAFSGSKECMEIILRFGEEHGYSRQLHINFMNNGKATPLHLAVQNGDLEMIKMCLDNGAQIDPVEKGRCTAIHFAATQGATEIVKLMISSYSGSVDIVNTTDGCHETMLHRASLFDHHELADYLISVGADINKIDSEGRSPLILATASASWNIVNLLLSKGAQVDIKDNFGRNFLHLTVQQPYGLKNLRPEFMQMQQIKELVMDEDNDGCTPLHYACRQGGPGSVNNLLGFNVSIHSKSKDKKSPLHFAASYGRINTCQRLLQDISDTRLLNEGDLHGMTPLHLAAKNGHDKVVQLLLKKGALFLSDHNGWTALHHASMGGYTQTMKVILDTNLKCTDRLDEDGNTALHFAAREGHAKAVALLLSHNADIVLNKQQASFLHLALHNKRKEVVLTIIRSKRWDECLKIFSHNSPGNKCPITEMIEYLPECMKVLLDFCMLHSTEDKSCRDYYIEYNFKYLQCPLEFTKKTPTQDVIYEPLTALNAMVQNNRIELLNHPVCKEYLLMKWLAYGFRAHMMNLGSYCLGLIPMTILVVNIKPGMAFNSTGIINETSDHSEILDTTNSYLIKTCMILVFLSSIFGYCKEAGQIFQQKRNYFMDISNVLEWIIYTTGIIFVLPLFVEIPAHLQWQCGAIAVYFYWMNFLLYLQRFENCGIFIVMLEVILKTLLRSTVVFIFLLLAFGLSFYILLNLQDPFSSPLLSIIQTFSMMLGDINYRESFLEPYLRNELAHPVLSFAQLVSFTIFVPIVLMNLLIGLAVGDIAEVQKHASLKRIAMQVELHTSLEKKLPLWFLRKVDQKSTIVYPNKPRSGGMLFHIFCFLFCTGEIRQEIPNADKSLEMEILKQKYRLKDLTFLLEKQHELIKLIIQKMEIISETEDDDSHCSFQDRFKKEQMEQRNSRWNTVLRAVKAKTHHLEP
Transient receptor potential cation channel subfamily V member 1 (Rattus norvegicus, UniProt O35433), sequence (O35433 whole entry): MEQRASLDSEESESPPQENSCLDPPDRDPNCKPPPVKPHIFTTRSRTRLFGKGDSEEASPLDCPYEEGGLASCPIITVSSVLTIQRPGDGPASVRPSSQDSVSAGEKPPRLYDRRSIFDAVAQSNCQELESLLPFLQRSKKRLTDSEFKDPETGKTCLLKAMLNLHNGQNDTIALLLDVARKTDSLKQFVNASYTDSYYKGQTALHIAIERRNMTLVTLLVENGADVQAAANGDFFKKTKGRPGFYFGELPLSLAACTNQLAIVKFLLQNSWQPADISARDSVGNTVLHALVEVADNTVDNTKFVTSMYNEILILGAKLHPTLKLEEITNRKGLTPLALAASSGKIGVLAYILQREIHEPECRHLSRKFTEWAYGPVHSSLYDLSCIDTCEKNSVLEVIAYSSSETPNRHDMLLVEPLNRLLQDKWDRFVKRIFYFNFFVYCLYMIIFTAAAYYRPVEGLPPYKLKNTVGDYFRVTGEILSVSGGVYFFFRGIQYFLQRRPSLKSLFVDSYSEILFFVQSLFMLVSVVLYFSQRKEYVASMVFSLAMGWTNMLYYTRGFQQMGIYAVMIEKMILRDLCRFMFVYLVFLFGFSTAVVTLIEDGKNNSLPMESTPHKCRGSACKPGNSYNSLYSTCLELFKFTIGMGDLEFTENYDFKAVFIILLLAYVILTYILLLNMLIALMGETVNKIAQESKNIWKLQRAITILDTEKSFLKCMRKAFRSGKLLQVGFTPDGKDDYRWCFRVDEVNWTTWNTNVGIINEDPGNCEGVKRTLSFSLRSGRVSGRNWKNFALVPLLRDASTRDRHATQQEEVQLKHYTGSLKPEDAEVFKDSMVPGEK
Transient receptor potential cation channel subfamily V member 1 (Homo sapiens, UniProt Q8NER1), sequence (Q8NER1 whole entry): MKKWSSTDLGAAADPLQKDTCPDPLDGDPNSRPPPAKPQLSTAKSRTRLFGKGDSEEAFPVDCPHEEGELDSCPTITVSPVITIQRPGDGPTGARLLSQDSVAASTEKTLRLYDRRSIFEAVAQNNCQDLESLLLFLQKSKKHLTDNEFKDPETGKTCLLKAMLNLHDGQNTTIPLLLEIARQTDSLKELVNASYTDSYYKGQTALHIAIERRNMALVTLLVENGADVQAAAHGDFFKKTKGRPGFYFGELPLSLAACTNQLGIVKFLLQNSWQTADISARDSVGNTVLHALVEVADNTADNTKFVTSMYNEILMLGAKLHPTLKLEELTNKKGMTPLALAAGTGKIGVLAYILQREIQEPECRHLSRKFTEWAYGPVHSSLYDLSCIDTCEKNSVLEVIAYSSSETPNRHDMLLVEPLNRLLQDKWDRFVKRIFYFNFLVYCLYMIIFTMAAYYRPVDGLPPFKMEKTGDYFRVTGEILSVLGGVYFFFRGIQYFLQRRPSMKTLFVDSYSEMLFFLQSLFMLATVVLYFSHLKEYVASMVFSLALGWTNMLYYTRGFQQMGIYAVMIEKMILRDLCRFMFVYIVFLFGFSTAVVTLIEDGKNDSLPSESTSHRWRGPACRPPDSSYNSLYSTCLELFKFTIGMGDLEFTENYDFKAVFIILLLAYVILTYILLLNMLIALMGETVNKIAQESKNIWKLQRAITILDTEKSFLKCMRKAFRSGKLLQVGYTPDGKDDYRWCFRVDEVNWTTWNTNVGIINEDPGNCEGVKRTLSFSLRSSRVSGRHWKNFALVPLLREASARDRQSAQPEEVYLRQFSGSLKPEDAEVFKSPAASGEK

## CCCCCCCC/C=C(\CCCCCCCC(=O)O)[N+](=O)[O-] [NITROLEIC ACID]
[1]
  EC50: 1 µM

## CCCCCc1cc(O)c(C/C=C(\C)CCC=C(C)C)c(O)c1 [CANNABIGEROL]
[2]
  EC50: 3.4 µM

## CCC(=N\O)/C(C)=C/c1cnccc1C
[3]
  IC50: > 100 µM

## O=C(O)/C=C1/C(=O)N(CC2CCCCC2)c2ccccc21
[4]
  EC50: 4.4 µM

## CCCCCc1cc(O)c2c(c1)OC(C)(CCC=C(C)C)C=C2 (centres undefined) [CANNABICHROMENE]
[2]
  EC50: 0.06 µM
[5]
  EC50: 34.3 µM

## CCCCC[C@H](O)/C=C/[C@H]1C=CC(=O)[C@H]1C/C=C\CCCC(=O)O
[6]
  EC50: 22.4 µM

## CC(C)CN1C(=O)/C(=C/C(=O)O)c2cccc(Cl)c21
[4]
  EC50: 0.61 µM

## CCC(=N\O)/C(C)=C/c1ccc(C)nc1
[3]
  IC50: > 100 µM

## CCC(=N\O)/C(C)=C/c1cncc2ccccc12
[3]
  IC50: > 100 µM

## NC(=O)/C=C1/C(=O)N(CC2CCCC2)c2c(F)cccc21
[4]
  EC50: 0.66 µM

## CC1(C)CCC[C@@]2(C)[C@H]1CC[C@@]1(CO1)[C@@H]2CC/C=C(/C=O)CC=O [MIOGADIAL]
[7]
  EC50: 0.2 µM

## O=C(O)/C=C1/C(=O)N(CC2CCCC2)c2ccccc21
[4]
  EC50: 3 µM

## COc1cccc(-c2csc(NC(=O)Cn3cnc4c3c(=O)n(C)c(=O)n4C)n2)c1
[8]
  IC50: < 1 µM

## CCN(CC)C(=S)SSC(=S)N(CC)CC
[7]
  EC50: 3 µM

## CN1C(=O)c2cccc(CC(=O)Nc3nc(-c4ccc(Cl)c(Cl)c4)cs3)c2C1=O
[9]
  inhibition: 86%
[10]
  inhibition: 98%
[11]
  IC50: 0.25 µM

## COC(=O)C1=C(C)NC(C)=C(C(=O)OCCN(C)Cc2ccccc2)C1c1cccc([N+](=O)[O-])c1 (centres undefined) [NICARDIPINE]
[12]
  EC50: 0.5 µM

## O=C1/C(=C/c2nccs2)c2ccccc2N1Cc1ccccc1
[4]
  EC50: 5.65 µM

## CC(C)CCC(=O)c1ccoc1 [PERILLAKETONE]
[6]
  EC50: 19.7 µM

## CC(C)CN1C(=O)/C(=C/C(=O)O)c2cc(F)ccc21
[4]
  EC50: 4.63 µM

## CC1(C)CCC[C@]2(C)[C@@H](C=O)C(C=O)=CC[C@@H]12 [POLYGODIAL]
[7]
  EC50: 0.059 µM

## CCCCCC(O)/C=C/C=O (centres undefined) [4-HYDROXYNON-2-ENAL]
[5]
  EC50: 19.9 µM

## CC1CCC(C(C)C)C(O)C1 (centres undefined) [MENTHOL]
[13]
  EC50: 56 µM

## C/C=C/C=C/C=C\CC/C=C/C(=O)NCC(C)(C)O
[14]
  EC50: 1.1 µM
[6]
  EC50: 6.6 µM

## CN1C(=O)c2cccc(CC(=O)Nc3nc(-c4cccc(C(F)(F)F)c4)cs3)c2C1=O
[9]
  inhibition: 60%
[10]
  inhibition: 96%
[11]
  IC50: 0.5 µM

## CC1(C)C[C@H]2C=C(C=O)[C@]3(C=O)C[C@]3(C)[C@H]2C1 [ISOVELLERAL]
[15]
  EC50: 2.58 µM
[16]
  EC50: 0.59 µM
[17]
  EC50: 130 µM

## C=CCS[S+]([O-])CC=C (centres undefined) [ALLICIN]
[18]
  EC50: 51.2 µM

## CN1CCC[C@H]1c1cccnc1 [NICOTINE]
[6]
  EC50: 17 µM

## O=C/C=C/c1ccccc1
[19]
  EC50: 6.5 µM

## C=C(C)[C@@H]1CCC(C)=C[C@H]1c1c(O)cc(CCCCC)c(C(=O)O)c1O [CANNABIDIOLIC ACID]
[2]
  EC50: 12 µM

## CCCCCC(=O)/C=C/C=O
[20]
  EC50: 1.9 µM

## CN1C(=O)c2cccc(CC(=O)Nc3nc(-c4ccc(C(F)(F)F)c(F)c4)cs3)c2C1=O
[9]
  inhibition: 97%
[10]
  inhibition: 100%

## Cn1c(=O)c2c(ncn2CC(=O)Nc2nc(-c3ccccc3)cs2)n(C)c1=O
[8]
  IC50: < 1 µM

## CC(C)=CCC/C(C)=C/CC/C(C)=C/CSCC(=O)O [FARNESYLTHIOACETIC ACID]
[7]
  EC50: 90 µM

## Cc1ccc(C(C)C)cc1O [CARVACROL]
[16]
  EC50: 7 µM

## C=CC=O [ACROLEIN]
[6]
  EC50: 0.8 µM

## CN1C(=O)c2cccc(CC(=O)Nc3nc(-c4cc(F)c(C(F)(F)F)c(F)c4)cs3)c2C1=O
[9]
  inhibition: 92%
[10]
  inhibition: 100%
[11]
  IC50: 0.25 µM

## CN(C)C(=O)/C=C1/C(=O)N(CC2CCCC2)c2c(F)cccc21
[4]
  EC50: 3.76 µM

## CCCCCc1cc(O)c2c(c1)OC(C)(C)[C@@H]1CCC(C)=C[C@@H]21 [DRONABINOL]
[2]
  EC50: 0.23 µM

## CCC(=N\O)/C(C)=C/c1cnc2ccccc2c1
[3]
  IC50: > 100 µM

## Cc1cc(-c2csc(NC(=O)Cc3cccc4c3C(=O)N(C)C4=O)n2)ccc1Cl
[9]
  inhibition: 83%
[10]
  inhibition: 91%
[11]
  IC50: 0.25 µM

## COCCOC(=O)C1=C(C)NC(C)=C(C(=O)OC(C)C)C1c1cccc([N+](=O)[O-])c1 (centres undefined) [NIMODIPINE]
[12]
  EC50: 0.8 µM

From ChEMBL document CHEMBL1155439, “Transient receptor potential ankyrin 1 (TRPA1) channel as emerging target for novel analgesics and anti-inflammatory agents” (J Med Chem, 2010)
